What all share (assay type): ADME, organism-based
In data set [1] the test system is Rattus norvegicus. The data set is described as follows: Distribution of Se-75 activity in Heart of female Sprague-Dawley Rat 120 min after iv administration compound. The conditions noted are these: in vivo, 2 h. The essentials:
(§1)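 Female Sprague-Dawley rats (100-300 g), five per group, got [75Se]selenonium salt by lateral tail vein: 0.2 mL saline with 5-6 μCi. Groups were killed by cardioectomy under chloroform anesthesia at the set times. The organ was taken intact, rinsed with saline, blotted, weighed and gamma counted. Values are % injected dose/g, mean and SEM of five.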

Data set [2] concerns Rattus norvegicus. The experiment in a line: Distribution of Se-75 activity in Heart of female Sprague-Dawley Rat 30 min after iv administration of compound. The note with it: in vivo, 0.5 h. The essentials: as §1
Data set [3] deals with Rattus norvegicus. The experiment in a line: Distribution of Se-75 activity in Adrenal of female Sprague-Dawley Rat 30 min after iv administration of compound. The conditions noted are these: in vivo, 0.5 h. The essentials: as §1
The test system of data set [4] is Rattus norvegicus. The experiment in a line: Distribution of Se-75 activity in Lung of female Sprague-Dawley Rat 120 min after iv administration compound. The note with it: in vivo, 2 h. The essentials: (§2)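 Female Sprague-Dawley rats (100-300 g), five per group, got [75Se]selenonium salt in 0.2 mL saline (5-6 μCi) by lateral tail vein. They were killed by cardioectomy under chloroform anesthesia at the stated time. A sample of the large organ was weighed and gamma counted, and counts were converted to % injected dose/g. Values are mean and SEM of five.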

Data set [5] deals with Rattus norvegicus. The data set is described as follows: Distribution of Se-75 activity in Brain of female Sprague-Dawley Rat 240 min after iv administration compound. The conditions noted are these: in vivo, 4 h.
Data set [6] has as its system Rattus norvegicus. The experiment in a line: Distribution of Se-75 activity in Kidney of female Sprague-Dawley Rat 120 min after iv administration compound. The conditions noted are these: in vivo, 2 h. The essentials: as §1
For data set [7], the system named is Rattus norvegicus. The data set is described as follows: Distribution of Se-75 activity in Lung of female Sprague-Dawley Rat 60 min after iv administration of compound. The conditions noted are these: in vivo, 1 h. The essentials:
as §2

Data set [8] deals with Rattus norvegicus. The data set is described as follows: Distribution of Se-75 activity in Adrenal of female Sprague-Dawley Rat 120 min after iv administration compound. The conditions noted are these: in vivo, 2 h. The essentials:
as §1

In data set [9] the test system is Rattus norvegicus. The data set is described as follows: Distribution of Se-75 activity in Liver of female Sprague-Dawley Rat 30 min after iv administration of compound. The note with it: in vivo, 0.5 h. The essentials: as §2
The test system of data set [10] is Rattus norvegicus. The experiment in a line: Distribution of Se-75 activity in Lung of female Sprague-Dawley Rat 240 min after iv administration compound. The note with it: in vivo, 4 h. The essentials:
as §2

Data set [11] relates to Rattus norvegicus. The data set is described as follows: Distribution of Se-75 activity in blood of female Sprague-Dawley Rat 60 min after iv administration of compound. The note with it: in vivo, 1 h. The essentials: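 Female Sprague-Dawley rats (100-300 g) got 5-6 μCi of [75Se]selenonium salt in 0.2 mL saline via lateral tail vein. Groups of five were anesthetized with chloroform at set times and killed by cardioectomy. Tissues were rinsed, blotted and weighed, then gamma-counted. Values are % injected dose per gram, mean and SEM of five.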

Data set [12] concerns Rattus norvegicus. The experiment in a line: Distribution of Se-75 activity in Kidney of female Sprague-Dawley Rat 240 min after iv administration compound. The conditions noted are these: in vivo, 4 h. The essentials:
as §1

The subject of data set [13] is Rattus norvegicus. The experiment in a line: Distribution of Se-75 activity in Liver of female Sprague-Dawley Rat 5 min after iv administration of compound. The conditions noted are these: in vivo. The essentials: as §2
Data set [14] has as its system Rattus norvegicus. The experiment in a line: Distribution of Se-75 activity in blood of female Sprague-Dawley Rat 120 min after iv administration of compound. The note with it: in vivo, 2 h. The essentials:
(§3)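 Tail-vein injection of 5-6 μCi [75Se]selenonium salt in 0.2 mL saline into female Sprague-Dawley rats (100-300 g), five per group. Rats were killed by cardioectomy under chloroform anesthesia at the time point. Radioactivity was gamma counted and expressed as % injected dose/g, mean and SEM of five.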

The test system of data set [15] is Rattus norvegicus. The data set is described as follows: Distribution of Se-75 activity in Brain of female Sprague-Dawley Rat 120 min after iv administration compound. The conditions noted are these: in vivo, 2 h.
Data set [16] has as its system Rattus norvegicus. The experiment in a line: Tissue radioactivity ratio in Heart to Blood 240 min after Intravenous Injection in rats. The note with it: other tissue, 4 h. The essentials:
(§4)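 Same rat biodistribution: female Sprague-Dawley rats (100-300 g), 5-6 μCi [75Se]selenonium salt in 0.2 mL saline iv by tail vein, five per time point, killed by cardioectomy under chloroform. Ratios are tissue-to-tissue quotients of gamma-counted % injected dose per gram in each organ (adrenal, heart, kidney, liver, blood).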

Data set [17] deals with Rattus norvegicus. The data set is described as follows: Distribution of Se-75 activity in Heart of female Sprague-Dawley Rat 240 min after iv administration compound. The note with it: in vivo, 4 h. The essentials: as §1
Data set [18] concerns Rattus norvegicus. The experiment in a line: Distribution of Se-75 activity in Adrenal of female Sprague-Dawley Rat 15 after iv administration of compound. The note with it: in vivo. The essentials:
as §1

The test system of data set [19] is Rattus norvegicus. The data set is described as follows: Distribution of Se-75 activity in Adrenal of female Sprague-Dawley Rat 60 min after iv administration of compound. The note with it: in vivo, 1 h. The essentials: as §1
Data set [20] deals with Rattus norvegicus. The data set is described as follows: Tissue radioactivity ratio in Heart to Blood 60 min after Intravenous Injection in rats. The note with it: other tissue, 1 h. The essentials:
as §4

For data set [21], the system named is Rattus norvegicus. The data set is described as follows: Distribution of Se-75 activity in Adrenal of female Sprague-Dawley Rat 240 min after iv administration compound. The conditions noted are these: in vivo, 4 h. The essentials: as §1
Data set [22] has as its system Rattus norvegicus. The experiment in a line: Tissue radioactivity ratio in Heart to Blood 5 min after Intravenous Injection in rats. The conditions noted are these: other tissue. The essentials: as §4
Data set [23] has as its system Rattus norvegicus. The experiment in a line: Tissue radioactivity ratio in adrenal to Liver 30 min after Intravenous Injection in rats. The note with it: in vivo, 0.5 h. The essentials:
as §4

Data set [24] relates to Rattus norvegicus. The experiment in a line: Distribution of Se-75 activity in Liver of female Sprague-Dawley Rat 60 min after iv administration of dcompound. The conditions noted are these: in vivo, 1 h. The essentials:
as §2

Data set [25] relates to Rattus norvegicus. The data set is described as follows: Distribution of Se-75 activity in Kidney of female Sprague-Dawley Rat 120 min after iv administration of compound. The conditions noted are these: in vivo, 2 h. The essentials:
as §1

Data set [26] has as its system Rattus norvegicus. The experiment in a line: Distribution of Se-75 activity in blood of female Sprague-Dawley Rat 120 min after iv administration compound. The conditions noted are these: in vivo, 2 h. The essentials: as §3
Data set [27] relates to Rattus norvegicus. The experiment in a line: Distribution of Se-75 activity in Lung of female Sprague-Dawley Rat 240 min after iv administration of compound. The note with it: in vivo, 4 h. The essentials:
as §2

Data set [28] relates to Rattus norvegicus. The experiment in a line: Distribution of Se-75 activity in Heart of female Sprague-Dawley Rat 240 min after iv administration of dose 5 uCi/0.2 mL. The note with it: in vivo, 4 h. The essentials:
as §1

The subject of data set [29] is Rattus norvegicus. The data set is described as follows: Distribution of Se-75 activity in Liver of female Sprague-Dawley Rat 60 min after iv administration of compound. The conditions noted are these: in vivo, 1 h. The essentials: as §2
Data set [30] concerns Rattus norvegicus. The data set is described as follows: Distribution of Se-75 activity in Kidney of female Sprague-Dawley Rat 240 min after iv administration of compound. The conditions noted are these: in vivo, 4 h. The essentials: as §1
The subject of data set [31] is Rattus norvegicus. The experiment in a line: Distribution of Se-75 activity in Brain of female Sprague-Dawley Rat 240 min after iv administration of compound. The note with it: in vivo, 4 h.
Data set [32] concerns Rattus norvegicus. The experiment in a line: Distribution of Se-75 activity in Adrenal of female Sprague-Dawley Rat 120 min after iv administration of compound. The conditions noted are these: in vivo, 2 h. The essentials: as §1
Data set [33] deals with Rattus norvegicus. The data set is described as follows: Distribution of Se-75 activity in Adrenal of female Sprague-Dawley Rat 240 min after iv administration of compound. The conditions noted are these: in vivo, 4 h. The essentials:
as §1

The subject of data set [34] is Rattus norvegicus. The experiment in a line: Distribution of Se-75 activity in Heart of female Sprague-Dawley Rat 120 min after iv administration of compound. The conditions noted are these: in vivo, 2 h. The essentials: as §1
The test system of data set [35] is Rattus norvegicus. The experiment in a line: Distribution of Se-75 activity in Lung of female Sprague-Dawley Rat 120 min after iv administration of compound. The note with it: in vivo, 2 h. The essentials: as §2
In data set [36] the test system is Rattus norvegicus. The experiment in a line: Distribution of Se-75 activity in Brain of female Sprague-Dawley Rat 120 min after iv administration of compound. The conditions noted are these: in vivo, 2 h.

With `COc1ccc(CC[Se+](C)C)cc1OC.[I-]`, the Dose/g stood at 0.17% with Rattus norvegicus [1]; 0.58% in the data set on Rattus norvegicus [2]; 0.94% in the data set with Rattus norvegicus [3]; 0.19% in the data set with Rattus norvegicus [4]; 0% with Rattus norvegicus [5]; 0.33% with Rattus norvegicus [6]. Moreover, the Dose/g is 0.38% with Rattus norvegicus [7]; 0.74% in the data set on Rattus norvegicus [8]; 1.75% in the data set with Rattus norvegicus [9]; 0.07% in the data set on Rattus norvegicus [10]; 0.12% in the data set with Rattus norvegicus [11]; 0.16% in the data set with Rattus norvegicus [12]. Further, the Dose/g came out at 2.48% with Rattus norvegicus [13]; 0.08% in the data set with Rattus norvegicus [14]; 0.01% with Rattus norvegicus [15]; 0.06% in the data set with Rattus norvegicus [17]; 0.88% in the data set on Rattus norvegicus [18]; 0.71% with Rattus norvegicus [19]. Moreover, the values for the Dose/g in the data set with Rattus norvegicus [21] and in the data set on Rattus norvegicus [24] were 0.64% and 0.62%, respectively. Besides, the Ratio came to 2 with Rattus norvegicus [16], 2.25 in the data set with Rattus norvegicus [20], 7 with Rattus norvegicus [22] and 0.54 in the data set on Rattus norvegicus [23].
Take `C[Se+](C)CCc1ccc(O)c(O)c1.[Cl-]`: the Dose/g in the data set with Rattus norvegicus [25] amounted to 0.29%; in the data set with Rattus norvegicus [26], 0.08%; in the data set with Rattus norvegicus [27], 0.09%; in the data set with Rattus norvegicus [2], 1.08%; in the data set on Rattus norvegicus [28] it was 0.16%; in the data set with Rattus norvegicus [29], 0.8%. Besides, the Dose/g with Rattus norvegicus [30] worked out at 0.18%; in the data set on Rattus norvegicus [3] it was 0.86%; with Rattus norvegicus [7] it was 0.58%; in the data set with Rattus norvegicus [31], 0%; in the data set on Rattus norvegicus [9] it was 2.73%; with Rattus norvegicus [11], 0.18%. Moreover, the Dose/g in the data set with Rattus norvegicus [32] is 0.73%; in the data set on Rattus norvegicus [13], 1.86%; with Rattus norvegicus [18] it was 0.87%; with Rattus norvegicus [19], 0.87%; with Rattus norvegicus [33], 0.59%; in the data set on Rattus norvegicus [34], 0.21%. In addition, the results for the Dose/g with Rattus norvegicus [35] and with Rattus norvegicus [36] were 0.2% and 0%, respectively. The Ratio in the data set on Rattus norvegicus [16] was found to be 3.2; in the data set with Rattus norvegicus [20] it was 2.55; in the data set with Rattus norvegicus [22] it was 6.77; in the data set with Rattus norvegicus [23], 0.31.

(Values after ChEMBL document CHEMBL1122494, “New selenium-75 labeled radiopharmaceuticals: selenonium analogues of dopamine” (J Med Chem, 1983).)
